In brackets after ≈: the same amount, converted by molar mass. Activity calls are given as the source filed them. The calls are words filed in the database; no cut-off is given here.
Columns and labels:
Paecilomyces variotii [1] = experiment: Antifungal activity against Paecilomyces variotii ETH 114646 upto 100 ug/mL after 24 hrs by microtiter plate assay; assay type: functional, organism-based
In short: (§1)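 Broth microdilution in microtiter plates, following an earlier published method. Each test fungus was inoculated at 1×10^5 spores/mL. Plates were incubated for 24 h at 27 °C, and antifungal activity was then scored.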

Rhodotorula glutinis [2] = experiment: Antifungal activity against Rhodotorula glutinis ATCC 26085 upto 100 ug/mL after 24 hrs by microtiter plate assay; assay type: functional, organism-based; in short: as §1
Nadsonia fulvescens [3] = experiment: Antifungal activity against Nadsonia fulvescens ATCC 24236 upto 100 ug/mL after 24 hrs by microtiter plate assay; assay type: functional, organism-based; in short: as §1
Eremothecium coryli [4] = experiment: Antifungal activity against Nematospora coryli ATCC 10647 upto 100 ug/mL after 24 hrs by microtiter plate assay; assay type: functional, organism-based; in short: as §1
Fusarium oxysporum = experiment: Antifungal activity against Fusarium oxysporum CBS 149.25 upto 100 ug/mL after 24 hrs by microtiter plate assay; assay type: functional, organism-based; in short: as §1
Nadsonia fulvescens [5] = experiment: Antifungal activity against Nadsonia fulvescens ATCC 24236 after 24 hrs by microtiter plate assay; assay type: functional; settings: ATCC 24236, 24 h; in short: as §1
Rhodotorula glutinis [6] = experiment: Antifungal activity against Rhodotorula glutinis ATCC 26085 after 24 hrs by microtiter plate assay; assay type: functional; settings: ATCC 26085, 24 h; in short: as §1
Paecilomyces variotii [7] = experiment: Antifungal activity against Paecilomyces variotii ETH 114646 after 24 hrs by microtiter plate assay; assay type: functional; in short: as §1
Eremothecium coryli [8] = experiment: Antifungal activity against Nematospora coryli ATCC 10647 after 24 hrs by microtiter plate assay; assay type: functional; settings: ATCC 10647, 24 h; in short: as §1
HL-60 = experiment: Cytotoxicity against human HL60 cells by Giemsa staining; assay type: functional
HeLa = experiment: Cytotoxicity against human HeLa S3 cells by Giemsa staining; assay type: functional
L1210 = experiment: Cytotoxicity against mouse L1210 cells by Giemsa staining; assay type: functional

| MIC (Nadsonia fulvescens [5]) | MIC (Rhodotorula glutinis [6]) | MIC (Paecilomyces variotii [7]) | MIC (Eremothecium coryli [8]) | SMILES | Activity (Paecilomyces variotii [1]) | Activity (Rhodotorula glutinis [2]) | Activity (Nadsonia fulvescens [3]) | Activity (Eremothecium coryli [4]) | Activity (Fusarium oxysporum) | IC90 (HL-60) | IC90 (HeLa) | IC90 (L1210) |
| --- | --- | --- | --- | --- | --- | --- | --- | --- | --- | --- | --- | --- |
| – | – | – | – | CCCCC(/C=C(C)/C=C/C=C/C(=O)N1CCCC1CO)OC (configuration not stated) | inactive | inactive | inactive | inactive | inactive | – | – | – |
| 1 µg/mL (≈ 3.43 µM) | 1 µg/mL (≈ 3.43 µM) | 1 µg/mL (≈ 3.43 µM) | 1 µg/mL (≈ 3.43 µM) | CCCC[C@@H](O)/C=C(C)/C=C/C=C/C(=O)N1CCCC1=O [PECILOCIN] | – | – | – | – | – | – | – | – |
| – | – | – | – | CCCCC(O)/C=C(C)/C=C/C=C/C(=O)N1CCCC1CO (configuration not stated) [VIRIDITIN] | inactive | inactive | inactive | inactive | inactive | 25 µg/mL (≈ 81.3 µM) | 25 µg/mL (≈ 81.3 µM) | 25 µg/mL (≈ 81.3 µM) |

From ChEMBL document CHEMBL1142645, “New variotin analogues from Aspergillus viridi-nutans” (2000)
